{
  "source": "paper PMC4567406",
  "about": "(Journal of medicinal chemistry, 2015)",
  "key": {"[1]": {"system": "BT142 glioma cells with IDH1 R132H mutation", "assay": "Proliferation of glioma stem-like cells", "assay_type": "cell-based", "conditions": "14 days"}, "[2]": {"system": "BXD-3752 glioma cells without an IDH1 mutation", "assay": "Proliferation of glioma stem-like cells", "assay_type": "cell-based", "conditions": "BXD-3752, no IDH1 mutation, 14 days"}, "[3]": {"system": "IDH1 mutated cancer cells", "conditions": "cited from earlier work"}, "IDH1(R132H) [4]": {"molecular_target": "T1, IDH1(R132H) (Homo sapiens, UniProt O75874, R132H)", "T1 sequence (O75874 whole entry R132H)": "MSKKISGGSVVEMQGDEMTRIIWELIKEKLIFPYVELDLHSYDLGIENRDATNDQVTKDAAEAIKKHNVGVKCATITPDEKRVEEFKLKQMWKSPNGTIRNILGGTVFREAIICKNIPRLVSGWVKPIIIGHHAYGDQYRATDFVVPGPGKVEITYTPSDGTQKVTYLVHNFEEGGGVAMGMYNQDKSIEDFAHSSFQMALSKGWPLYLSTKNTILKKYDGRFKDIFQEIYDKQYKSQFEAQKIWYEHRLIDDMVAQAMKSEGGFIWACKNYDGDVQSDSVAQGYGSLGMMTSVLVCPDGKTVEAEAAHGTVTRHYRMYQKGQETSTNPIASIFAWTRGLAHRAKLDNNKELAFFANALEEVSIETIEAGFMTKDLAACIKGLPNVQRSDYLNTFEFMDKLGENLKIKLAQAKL", "assay": "IDH1", "assay_type": "biochemical", "conditions": "for Fold less active than compound 4: IDH1(R132H) Ki compared with compound 4", "procedure,_shortened": "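E. coli-expressed, column-purified IDH1(R132H) (100 nM) in 50 mM HEPES pH 7.5 with 4 mM MgCl2, 100 µM NADPH and graded inhibitor. After 5 min preincubation, 1 mM α-KG was added to start the reaction. NADPH consumption was read at 340 nm every 30 s. IC50s came from dose-response fits. Ki was derived by Cheng-Prusoff (Km 0.965 mM), or by Morrison tight-binding fitting when IC50 <1 µM. Values are means of ≥3 independent runs.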"}, "[5]": {"system": "HT1080 cells (IDH1 R132C)", "assay": "D2HG production inhibition in HT1080 cells", "assay_type": "cell-based, human", "conditions": "treated 2 days (48h)", "procedure,_shortened": "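HT1080 cells (10^5/well) grown in DMEM with 10% dialyzed FBS and exposed to increasing test-compound concentrations for 48h. Culture medium was collected, diluted with MeOH and centrifuged (20,000 rpm, 3 min). D2HG in the supernatant was quantified by HPLC-MS.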"}, "[6]": {"system": "HT1080 cells (IDH1 R132C)", "assay": "Histone lysine methylation levels, Western blot", "assay_type": "cell-based, human", "conditions": "treated 4 days", "procedure,_shortened": "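After 4 days of test-compound exposure, histones were extracted from treated and control HT1080 cells. Extracts were analysed by Western blot using antibodies to total human histone H3 and to specific methylated lysine marks.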"}, "IDH1(R132H) [7]": {"molecular_target": "T1, IDH1(R132H)", "assay": "Steady-state enzyme kinetic study", "assay_type": "biochemical"}, "IDH1(R132H) [8]": {"molecular_target": "T1, IDH1(R132H)", "assay": "Isothermal titration calorimetry", "assay_type": "binding"}, "[9]": {"conditions": "IDH1(R132H) 100 μM without NADPH, 298K"}, "[10]": {"conditions": "IDH1(R132H) 100 μM without NADPH, 298K, pH 7.4"}},
  "note": "Entries after “also recorded” stand apart in the source; their conditions may differ.",
  "data": [
    {"molecule": "Cc1ccccc1C(C(=O)NC1CCCCC1)N(C(=O)Cn1ccnc1C)c1cccc(F)c1", "note": "(stereo not shown) [Compound 1, reference compound]", "values": [
      {"measurement": "Effect on proliferation / neurosphere formation of glioma stem-like cells", "setting": "[1]", "value": "inhibited neurosphere formation; also recorded: can inhibit growth"},
      {"measurement": "Effect on proliferation / neurosphere formation of glioma stem-like cells", "setting": "[2]", "value": "did not affect neurosphere formation"},
      {"measurement": "Effect on proliferation of IDH1 mutated cancer cells", "setting": "[3]", "value": "can also inhibit proliferation"}
    ]},
    {"molecule": "O=C1C(=Cc2ccc(O)c(O)c2)NC(=S)N1Cc1ccccc1", "note": "[Compound 4, 3-benzyl-5-(3,4-dihydroxybenzylidene)-2-thiohydantoin]", "values": [
      {"measurement": "Ki", "setting": "IDH1(R132H) [4]", "value": 4.7, "unit": "µM"}
    ]},
    {"molecule": "COc1ccc(/C=C2/NC(=S)N(c3ccccc3)C2=O)cc1OC", "note": "[Compound 6]", "values": [
      {"measurement": "Inhibitory activity against IDH1(R132H) in words", "setting": "IDH1(R132H) [4]", "value": "inactive"}
    ]},
    {"molecule": "COc1ccc(CN2C(=O)/C(=C\\c3ccc(OC)c(OC)c3)NC2=S)cc1", "note": "[Compound 7]", "values": [
      {"measurement": "Inhibitory activity against IDH1(R132H) in words", "setting": "IDH1(R132H) [4]", "value": "inactive"}
    ]},
    {"molecule": "O=C1/C(=C\\c2ccc(O)c(O)c2)NC(=S)N1c1ccccc1", "note": "[Compound 8]", "values": [
      {"measurement": "Fold less active than compound 4", "setting": "IDH1(R132H) [4]", "value": "~ 3 fold"}
    ]},
    {"molecule": "O=C1/C(=C\\c2ccc(O)c(O)c2)NC(=S)N1Cc1ccc(O)cc1", "note": "[Compound 9]", "values": [
      {"measurement": "Fold less active than compound 4", "setting": "IDH1(R132H) [4]", "value": "~ 3 fold"}
    ]},
    {"molecule": "O=C1/C(=C\\c2cccnc2)NC(=S)N1Cc1ccccc1", "note": "[Compound 10]", "values": [
      {"measurement": "Inhibitory activity against IDH1(R132H) in words", "setting": "IDH1(R132H) [4]", "value": "inactive"}
    ]},
    {"molecule": "COc1ccc(/C=C2/NC(=S)N(Cc3ccccc3)C2=O)cn1", "note": "[Compound 11]", "values": [
      {"measurement": "Inhibitory activity against IDH1(R132H) in words", "setting": "IDH1(R132H) [4]", "value": "inactive"}
    ]},
    {"molecule": "CN1C(=O)/C(=C\\c2ccc(=O)[nH]c2)NC1=S", "note": "[Compound 16]", "values": [
      {"measurement": "Effect on proliferation / neurosphere formation of glioma stem-like cells", "setting": "[1]", "value": "inhibited neurosphere formation; also recorded: significantly inhibit proliferation"},
      {"measurement": "Effect on proliferation / neurosphere formation of glioma stem-like cells", "setting": "[2]", "value": "did not affect neurosphere formation; also recorded: did not have activity"},
      {"measurement": "Effect on production of D2HG", "setting": "[5]", "value": "significantly reduced the production of D2HG; also recorded: significantly reduced amount of D2HG"}
    ]},
    {"molecule": "O=C1NC(=S)N/C1=C/c1ccc(=O)[nH]c1", "note": "[Compound 18]", "values": [
      {"measurement": "Effect on proliferation / neurosphere formation of glioma stem-like cells", "setting": "[1]", "value": "inhibited neurosphere formation; also recorded: significantly inhibit proliferation"},
      {"measurement": "Effect on histone lysine methylation levels (H3K4me3, H3K4me2, H3K27me2, H4K20me2)", "setting": "[6]", "value": "significantly reduced methylation levels; also recorded: significantly reduce the methylation levels"},
      {"measurement": "Effect on proliferation / neurosphere formation of glioma stem-like cells", "setting": "[2]", "value": "did not affect neurosphere formation; also recorded: did not have activity"},
      {"measurement": "Effect on production of D2HG", "setting": "[5]", "value": "significantly reduced the production of D2HG; also recorded: significantly reduced amount of D2HG"},
      {"measurement": "Mode of action against the cofactor NADPH", "setting": "IDH1(R132H) [7]; variable NADPH, Michaelis-Menten plot", "value": "noncompetitive"},
      {"measurement": "Mode of action against the substrate α-KG", "setting": "IDH1(R132H) [7]; variable α-KG, Lineweaver-Burk plot", "value": "competitive"},
      {"measurement": "calculated ΔS of binding", "setting": "IDH1(R132H) [8]; [9]", "value": 95.0, "unit": "J K^−1 mol^−1"},
      {"measurement": "ΔG of binding", "setting": "IDH1(R132H) [8]; [9]", "value": -7.12, "unit": "kcal/mol"},
      {"measurement": "Ka (affinity constant)", "setting": "IDH1(R132H) [8]; [10]", "value": 168000, "unit": "M⁻¹"},
      {"measurement": "ΔH of binding", "setting": "IDH1(R132H) [8]; [10]", "value": -0.359, "unit": "kcal/mol"},
      {"measurement": "ΔH of binding", "setting": "IDH1(R132H) [8]; IDH1(R132H) 133 μM in the presence of NADPH (300 μM)", "value": -0.598, "unit": "kcal/mol"}
    ]},
    {"molecule": "COc1ccc(/C=C2/NC(=S)N(CC(=O)O)C2=O)cn1", "note": "[Compound 19]", "values": [
      {"measurement": "Inhibitory activity against IDH1(R132H) in words", "setting": "IDH1(R132H) [4]", "value": "none of these compounds are active"}
    ]},
    {"molecule": "O=C(O)CN1C(=O)/C(=C\\c2ccc(=O)[nH]c2)NC1=S", "note": "[Compound 20]", "values": [
      {"measurement": "Effect on histone lysine methylation levels (H3K4me3, H3K4me2, H3K27me2, H4K20me2)", "setting": "[6]", "value": "did not significantly affect histone methylation levels; also recorded: did not significantly reduce"},
      {"measurement": "Inhibitory activity against IDH1(R132H) in words", "setting": "IDH1(R132H) [4]", "value": "none of these compounds are active"},
      {"measurement": "Effect on production of D2HG", "setting": "[5]", "value": "did not significantly reduce D2HG"}
    ]},
    {"molecule": "O=C1NC(=S)N/C1=C/c1ccnc(Br)c1", "note": "[Compound 32]", "values": [
      {"measurement": "Inhibitory activity against IDH1(R132H) in words", "setting": "IDH1(R132H) [4]", "value": "Loss of activity"}
    ]},
    {"molecule": "COc1ccc(/C=C2/NC(=O)NC2=O)cn1", "note": "[Compound 37]", "values": [
      {"measurement": "Inhibitory activity against IDH1(R132H) in words", "setting": "IDH1(R132H) [4]", "value": "Complete loss of activity"}
    ]},
    {"molecule": "O=C1NC(=O)/C(=C\\c2ccc(=O)[nH]c2)N1", "note": "[Compound 38]", "values": [
      {"measurement": "Inhibitory activity against IDH1(R132H) in words", "setting": "IDH1(R132H) [4]", "value": "Complete loss of activity"}
    ]},
    {"molecule": "NC1=N/C(=C/c2ccc(=O)[nH]c2)C(=O)N1", "note": "[Compound 39]", "values": [
      {"measurement": "Inhibitory activity against IDH1(R132H) in words", "setting": "IDH1(R132H) [4]", "value": "inactive"}
    ]},
    {"molecule": "CSC1=N/C(=C/c2ccc(=O)[nH]c2)C(=O)N1", "note": "[Compound 40]", "values": [
      {"measurement": "Inhibitory activity against IDH1(R132H) in words", "setting": "IDH1(R132H) [4]", "value": "completely lose the inhibitory activity"}
    ]},
    {"molecule": "CN1C(=O)/C(=C\\c2ccc(=O)[nH]c2)N(C)C1=S", "note": "[Compound 41]", "values": [
      {"measurement": "Fold activity reduction compared to compound 16", "setting": "IDH1(R132H) [4]; IDH1(R132H) Ki compared with compound 16", "value": 22, "unit": "fold"}
    ]}
  ]
}
